# Results gathered from unrelated publications.
# Lines come from different studies, so protocols differ.
# Target: TRAF2 and NCK-interacting protein kinase (TNIK, Homo sapiens, UniProt Q9UKE5)
Structure (SMILES),read-out,technique,tested at,remaining binding
COc1ccnn2ncc(-c3ccnc(N(C)C)n3)c12,binding,,1 µM,63%
CC(C)CC(=O)N1CCc2nc(-c3ccc(Br)cc3)nc(N(C)Cc3ccccc3)c2C1,cell-free assay,competition with immobilised ligand,0.1 µM,100%
C[C@H]1CCN(c2nccc(-c3cnn4ncccc34)n2)C1,binding,,1 µM,100%
O=C(Nc1c[nH]nc1C(=O)NC1CCNCC1)c1cc(F)cc(F)c1,binding,competition with immobilised ligand,1 µM,100%
C[C@@H](c1ccc(-n2cnc3c(N)ncnc32)cc1)N1CCc2nn(C)c(Cc3ccccc3)c2C1=O,binding,competition with immobilised ligand,0.1 µM,76%
Cc1cc(C)c(-n2ccn3nc(-c4cccnc4)cc23)cc1NC(=O)c1cc(C#N)cc(S(F)(F)(F)(F)F)c1,cell-free assay,competition with immobilised ligand,0.1 µM,97.4%
Cc1cnn2ncc(-c3ccnc(N(C)C)n3)c2c1,binding,,1 µM,80%
Cc1cnc(Nc2ccc(C(=O)N3CCC(N4CCCC4)CC3)cc2)nc1-c1cc2ccccc2s1,binding,competition with immobilised ligand,1 µM,68%
COc1ncc2cc3ccccc3nc2c1C#N,cell-free assay,competition with immobilised ligand,5 µM,100%
N[C@H]1CCN(c2nccc(-c3cnn4ncccc34)n2)C1,binding,,1 µM,80%
CC1=C(C#N)C(c2ccc3c(c2)c(NC(=O)c2ccccc2C)nn3C)C(C#N)=C(C)N1,cell-free assay,competition with immobilised ligand,1 µM,98%
c1cnn2ncc(-c3ccnc(N4CCC45COC5)n3)c2c1,binding,,1 µM,72%
COc1cnc(Nc2cccc(S(N)(=O)=O)c2)nc1N1CCN(c2ccccc2)C(=O)C1,binding,competition with immobilised ligand,1 µM,76%
Nc1ncc2c(n1)-c1c([nH]c3ccc(C#CC4CC4)cc13)CCCC2,binding,competition with immobilised ligand,1 µM,42%
C=CC(=O)N1CCC(C(=O)NCC(=O)N2CCN(c3nc(-c4cnc(N)nc4C(F)F)nc(N4CCOCC4)n3)CC2)CC1,binding,competition with immobilised ligand,1 µM,87%
O=C(Nc1cccnn1)N1CCC(=Cc2cccc(Oc3ccc(C(F)(F)F)cn3)c2)CC1,cell-free assay,competition with immobilised ligand,1 µM,100%
O=C(c1ccc(Nc2nccc(-c3cc4ccccc4s3)n2)cc1)N1CCC(N2CCCC2)CC1,binding,competition with immobilised ligand,1 µM,79%
CS(=O)(=O)N1CCCC(NC(=O)[C@H](CCC2CCCCC2)NC(=O)c2ccc(CNc3ncnc4c3nnn4-c3ccccc3)cc2)C1 (stereo partly drawn),binding,competition with immobilised ligand,1 µM,45%
CN(C)c1nccc(-c2cnn3ncccc23)n1,binding,,1 µM,100%
CC(=O)Nc1c(C(C)=O)c(=O)n(C)c2nc(-c3ccc(Cl)cc3Cl)c(-c3ccc(Cl)cc3)cc12,cell-free assay,competition with immobilised ligand,1 µM,100%
O=C(c1ccc(Nc2ncc(Cl)c(-c3cc4ccccc4s3)n2)cc1)N1CCC(N2CCCC2)CC1,binding,competition with immobilised ligand,1 µM,73%
